The values below come from ChEMBL document CHEMBL4152387, “Discovery of a Potent Grp94 Selective Inhibitor with Anti-Inflammatory Efficacy in a Mouse Model of Ulcerative Colitis” (J Med Chem, 2018).

The nature of series [1]: Binding affinity to dog His-tagged biotinylated GRP94 N41 deletion mutant (69 to 337 residues) expressed in Escherichia coli BL21star (DE3) by biolayer interferometry. On the set-up: species or system Canis lupus familiaris. In outline:
(§1)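 His-tagged Grp94N biotinylated at one molar ratio in PBS pH 7.4, dialysed overnight, loaded at 400 nM on streptavidin biosensors after 10 min prewetting in PBS, 0.05% BSA, 0.01% Tween-20. Four compound concentrations in this buffer tested; binding recorded at 30 °C by biolayer interferometry.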

Series [2] concerns the target T1, Heat shock protein HSP 90-alpha (Homo sapiens, UniProt P07900). Kind of series: Inhibition of FITC-geldanamycin binding to human His-tagged HSP90alpha N-terminal domain (1 to 236 residues) expressed in Escherichia coli BL21star (DE3) at 100 uM after 4 hrs by FP assay relative to control. The gist of the method: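 Hsp90αN (15 nM final) with GM-FITC (6 nM final) and compound in HEPES/KCl/MgCl2 buffer pH 7.4 with NP40, DTT, BGG; 4 h at 4 °C in dark; FP at ex 485/em 535 nm; inhibition computed against GM-FITC-only and protein-plus-probe controls; n = 3.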

The subject of series [3] is Mus musculus. Kind of series: In-vivo inhibition of HSP90/HSP70 pathway in C57BL/6 mouse model of DSS-induced ulcerative colitis assessed as effect on Akt expression in colonic tissues at 10 to 30 mg/kg, ip qd co-administrated with DSS measured on day 7 post dose. It is filed as organism-based. The gist of the method: (§2)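 DSS colitis in male C57BL/6 mice (3% DSS, 7 days, ip qd 10 or 30 mg/kg, vehicle controls); colons flash-frozen at day 7, homogenized in lysis buffer with protease/phosphatase inhibitors. Equal protein by BCA run on SDS-PAGE, PVDF, 1% BSA block, primary antibodies 37 °C 1 h then 4 °C overnight, DyLight 800 secondary, infrared scan; β-actin loading control.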

The test system of series [4] is Mus musculus. Kind of series: Anti-inflammatory activity in C57BL/6 mouse model of DSS-induced ulcerative colitis assessed reduction in TLR2 expression in colonic tissues at 10 to 30 mg/kg, ip qd co-administrated with DSS measured on day 7 post dose. Format: functional, organism-based. The gist of the method:
as §2

Series [5] concerns the target T1, Heat shock protein HSP 90-alpha. The series is described as follows: Binding affinity to human His-tagged HSP90alpha N-terminal domain (1 to 236 residues) expressed in Escherichia coli BL21star (DE3) association constant by biolayer interferometry. As to conditions: read-out: K. In outline: (§3)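 Biotinylated His-tagged N-terminal protein, labelled in PBS pH 7.4 at one molar ratio with excess biotin removed by overnight dialysis, was loaded at 400 nM final onto streptavidin biosensors pre-wetted 10 min in kinetics buffer (PBS, 0.05% BSA, 0.01% Tween-20). Four compound concentrations in kinetics buffer were then tested for binding, with all data collected at 30 °C.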

In series [6] the test system is Mus musculus. The series is described as follows: Subacute toxicity in C57BL/6 mouse assessed as effect on liver at 30 to 90 mg/kg, ip qd for 2 weeks by hematoxylin and eosin staining analysis. It is filed as organism-based. As to conditions: in vivo, 336 h.
Series [7] relates to Mus musculus. Kind of series: Anti-inflammatory activity in C57BL/6 mouse model of DSS-induced ulcerative colitis assessed reduction in disease activity index at 10 to 30 mg/kg, ip qd co-administrated with DSS measured until day 7 post dose. It is filed as functional, organism-based. The gist of the method: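 Male C57BL/6 mice (20−22 g), n = 8 per group, 3% DSS in drinking water for 7 days with ip qd dosing at 10 or 30 mg/kg; vehicle for normal and disease controls. Body weight, stool consistency and rectal bleeding recorded daily; DAI scored from weight loss, stool consistency and stool blood.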

The nature of series [8]: Inhibition of FITC-geldanamycin binding to dog GST-tagged GRP94 N41 deletion mutant (69 to 337 residues) expressed in Escherichia coli BL21star (DE3) after 4 hrs by GM-FITC-based FP assay. On the set-up: species or system Canis lupus familiaris.
Series [9] has as its target T1, Heat shock protein HSP 90-alpha. The series is described as follows: Binding affinity to human His-tagged HSP90alpha N-terminal domain (1 to 236 residues) expressed in Escherichia coli BL21star (DE3) by biolayer interferometry. In outline: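 His-tagged Hsp90N biotinylated in PBS pH 7.4 (one molar ratio), dialysed overnight, immobilized at 400 nM on streptavidin sensors; kinetics buffer PBS, 0.05% BSA, 0.01% Tween-20; four compound concentrations; 30 °C biolayer interferometry.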

For series [10] the target is unchanged. The series is described as follows: Binding affinity to human His-tagged HSP90alpha N-terminal domain (1 to 236 residues) expressed in Escherichia coli BL21star (DE3) dissociation constant by biolayer interferometry. As to conditions: read-out: K. The gist of the method: as §3
The subject of series [11] is Mus musculus. The series is described as follows: Anti-inflammatory activity in ip dosed C57BL/6 mouse model of DSS-induced ulcerative colitis assessed reduction in TNFalpha levels in colonic tissues co-administrated once daily with DSS measured on day 7 post dose by ELISA. It is filed as functional, organism-based. The gist of the method:
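DSS colitis in male C57BL/6 mice (3% DSS in water, 7 days, ip qd co-dosing, vehicle controls). Serum and colons taken at sacrifice on day 7; colon homogenate supernatants and serum assayed for mouse TNFα and IL-6 by ELISA kits; n = 5 samples per group.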

The species named for another series is Canis lupus familiaris. The series is described as follows: Binding affinity to dog His-tagged biotinylated GRP94 N41 deletion mutant (69 to 337 residues) expressed in Escherichia coli BL21star (DE3) assessed as association constant by biolayer interferometry. The gist of the method: as §1
In series [12] the test system is Mus musculus. The series is described as follows: Subacute toxicity in C57BL/6 mouse assessed as behavioral abnormalities at 30 to 90 mg/kg, ip qd for 2 weeks. Format: organism-based. As to conditions: in vivo, 336 h.

Active and inactive are the calls of the source. No cut-off for these calls is given here.

Consider `CC(C)c1ccc(-c2ccc(N[C@H]3CC[C@H](O)CC3)c(C(N)=O)c2)cc1`, for which the values for the Kd in series [1] and in [9] were 19.6 nM and 20600 nM, respectively. Further, in [2], the “inhibition (INH)” value was “Not Active”. The Activity result in the series with Mus musculus [3] is “Non-Toxic”; with Mus musculus [6] it was “Non-Toxic”; in the series with Mus musculus [11], “Dose-dependent effect”; in the series with Mus musculus [12], “Non-Toxic”. Moreover, the result in the series with Mus musculus [4] and in the series on Mus musculus [7] was Active. Also, in [5], the kon came out at 1680 M⁻¹ s⁻¹. Besides, the IC50 in series [8] was determined as 2 nM. Further, the koff in [10] came to 0.0345 s⁻¹. Besides, the K in the series listed under Canis lupus familiaris came to 6.38 ×10⁵ /M/s.
